# In the library only some 3.8% were active in any assay of this set; here they are far more common.
# Exocytosis inh – LAMP-1 surface exposure blockers, TALL-104 cells – cell-based, flow cytometry, MLPCN library, primary screen | TALL-104 LAMP-1 surface exposure; cells stimulated with thapsigargin and PMA | inhibition, % at 10 µM | actives 0.66% (n = 360,000);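 active = inhibition above about 55%, limit read from the data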
# MPTP block – mitochondrial permeability transition pore inhibitors, primary screen, biochemical, isolated mouse mitochondria, absorbance | Ca2+ swelling absorbance, 30 min | inhibition, % at 10 µM | actives 1.4% (n = 360,000);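 active = inhibition of 50% or more, scaled per plate between neutral and stimulator controls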;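 also: 0% = DMSO wells given calcium and 100% = 1 mM EGTA wells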
# B2AR ag – beta2AR agonists driving receptor internalization, primary screen, cell-based, FAP fluorogen, flow cytometry | actives 0.43% (n = 340,000) | Beta-2 adrenergic receptor (Homo sapiens), P07550 | Am2.2-beta2AR cells | response, % (concentration not given with the values) | AID 504454, 2011;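 active = response above a set limit, near 3 SD of response in nonfluorescent compounds, cut at about 42% in these data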
# Target sequence (P07550 whole entry, looked up): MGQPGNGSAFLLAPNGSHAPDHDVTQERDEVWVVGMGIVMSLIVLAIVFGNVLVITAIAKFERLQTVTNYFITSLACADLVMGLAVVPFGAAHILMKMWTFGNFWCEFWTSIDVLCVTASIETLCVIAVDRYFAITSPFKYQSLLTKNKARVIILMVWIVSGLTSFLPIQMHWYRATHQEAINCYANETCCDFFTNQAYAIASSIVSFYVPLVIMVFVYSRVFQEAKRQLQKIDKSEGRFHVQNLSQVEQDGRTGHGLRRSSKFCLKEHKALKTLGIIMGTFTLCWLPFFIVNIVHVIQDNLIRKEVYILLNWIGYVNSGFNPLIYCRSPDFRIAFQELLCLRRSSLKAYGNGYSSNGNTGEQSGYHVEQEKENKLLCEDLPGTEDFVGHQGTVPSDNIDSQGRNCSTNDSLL
# T cell modulator – modulators of CD8 T cell-vesicle binding, primary screen, mouse 2C CD8+ T cells, flow cytometry; 2C CD8+ T cell-vesicle binding; hits give low values; response (vesicle binding), % at 7 µM; actives 0.068% (n = 330,000); AID 2052, 2009;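 active = response, share of CD8 T cells binding vesicles, and their 90th percentile fluorescence all below set limits, cut at about 80% in these data, passing the limit was not always enough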;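 also: values below 100% mean blocked vesicle binding to the CD8+ T cells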
#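 Incubation: binding step 1.5 h, 37 °C, antibody labelling 20 min, ice; system: murine 2C transgenic CD8+ T lymphocytes; technique: cytometric PE anti-B7-1 and Alexa647 anti-CD8 signals after 1% paraformaldehyde fixation; also added: QL9-charged Drosophila Ld/ICAM-1/B7-1 vesicles; control set: naked versus QL9-loaded vesicles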
# rCAG RNA binder – binders of r(CAG) RNA repeats, primary screen, biochemical, fluorescence | r(CAG) RNA repeat, TO-PRO-1 dye displacement fluorescence | inhibition, % at 3 µM | actives 1.3% (n = 370,000) | AID 651821, 2012;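 active = inhibition above the plate cutoff, the mean of all test compounds on that plate plus 3 SD, cut at about 35% in these data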;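 also: 0% = DMSO alone and 100% = 100 µM mitoxantrone as full dye displacement; higher means more dye released from RNA so lower well fluorescence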
# V-ATPase pH – regulators of yeast V-ATPase proton pumping, primary screen, pHLuorin cytosolic pH fluorescence; response, % at 10 µM; S. cerevisiae; actives 0.37% (n = 350,000); AID 504577, 2011; in the data active = response mostly above about 7.3%, no sharp cut-off; inactive = mostly below about 5.4%; also: actives read high
# * = called active by the depositor; i = inactive; x = no result shown.
SMILES,Exocytosis inh,MPTP block,B2AR ag,T cell modulator,rCAG RNA binder,V-ATPase pH
COc1ccc2c3c([nH]c2c1)[C@]1(NCC3)C(=O)N(C)c2ccc(Cl)cc21,x,x,x,x,0,x
CCOC(=O)[C@@]12CCC3=C1N(CCC3)C(=O)[C@H](CC(=O)N1CCCCC1)C2,x,x,x,x,2,x
CSc1ccc(S(=O)(=O)NCc2ccc(Cl)cc2Cl)cc1,100*,7,-2,221,4,1
N#C/C(=C\c1ccc(-c2ccccc2[N+](=O)[O-])o1)C(=O)Nc1nc(-c2cccs2)cs1,5,21,11,142,50*,2
O=C(OCc1cn(Cc2ccccc2F)nn1)N1CCCC1,x,x,x,x,3,x
O=C(N/N=C/c1ccc(O)cc1O)NC12CC3CC(CC(C3)C1)C2,2,1,44*,210,6,-1
Cc1ccc(NC(=O)C2=C(c3ccccc3)S(=O)(=O)CCS2(=O)=O)cc1,18,-1,53*,121,1,-4
CC(/C=N/n1c(COc2ccccc2)n[nH]c1=S)=C\c1ccccc1,3,14,-2,179,41*,-1
Cc1nn(-c2ccccc2)c(Cl)c1/C=N/Nc1nc2ccccc2n1C,90*,3,2,115,0,-2
Cc1cc(-n2c(C)cc(C(=O)CCl)c2C)no1,-4,0,65*,329,-3,2
O=C(NCCCO)c1ccc2nc(-c3ccco3)c(-c3ccco3)nc2c1,1,-2,3,x,22,-3
O=C(Oc1ccc(Cl)cc1)N1CCCCC1,-3,3,3,167,-3,-4
O=C(O)c1ccc(N2C(=O)/C(=C/c3ccc(-c4ccc([N+](=O)[O-])cc4)o3)C=C2c2ccccc2)cc1,56*,28,-195,461,x,4
O=C(OC12CCCN(C1)/C(=C/c1cccc(Cl)c1)C2)C1CCCC1 (stereo not drawn),x,x,x,x,3,x
Cc1cc(-c2n[nH]c(=S)n2N=Cc2c3ccccc3cc3ccccc23)n[nH]1,x,x,x,x,11,x
O=C(COC(=O)C1CCC1)NC(=O)c1ccccc1,25,2,-3,0.0*,-6,-1
CN(c1ccccc1)S(=O)(=O)c1cccc(NC(=O)c2cncc(Br)c2)c1,0,36,3,326,3,-4
Cc1ccc(C=Nn2c(-c3n[nH]c4c3CCC4)n[nH]c2=S)s1,x,x,x,x,15,x
Cc1cccc(CN2C(=O)/C(=C\c3ccc(C(=O)NCCN4CCOCC4)cc3)Sc3ccccc32)c1,12,-3,46*,421,x,-3
COc1ccc(-n2c(SCC(=O)Nc3ccc(C(=O)O)cc3)nnc2-c2cccs2)cc1,-1,0,0,651,24,7
COc1ccc(Cn2cc(CN3[C@@H](CC(C)C)COc4cccc(F)c4S3(=O)=O)nn2)cc1,x,x,x,x,11,x
COCCCNC1=C(Cl)C(=O)c2ccccc2C1=O,56*,2,-7,218,5,4
CC[n+]1c(/C=C/N(C)c2ccccc2)n(-c2ccccc2)c2ccc(-c3nc4ccccc4s3)cc21,64*,50,23,236,x,-3
COC(=O)c1ccccc1-c1c2ccc(=N)cc-2oc2cc(N)ccc12,1,3,x,i,-72,454*
O=C(Nc1cccc(Cl)c1)NC1CC2CCC(C1)N2Cc1ccco1 (stereo not drawn),3,-1,0,58,-3,-4
C[C@@H]1CCN(C2CC2)S(=O)(=O)c2c(cccc2N2CC[C@@H](N(C)C)C2)O1,x,x,x,x,4,x
CN1CCN(c2ccc(NC(=O)c3ccc(-c4ccc(Br)cc4)o3)cc2)CC1,76*,7,17,124,-4,0
Cc1nnc(NC(=O)Oc2ccccc2)s1,-1,0,13,330,-2,-1
Cc1ccc(-c2cc(C(=O)NN=Cc3cccc4ccccc34)[nH]n2)cc1C,x,x,x,x,20,x
